Screening results deposited in PubChem by several laboratories.
TDP2 absorb: human TDP2 enzyme inhibitors, primary screen, biochemical, epi absorbance, recombinant enzyme | inhibition, % at 12.8 µM | T5PNP hydrolysis, p-nitrophenol absorbance 415 nm | Tyrosyl-DNA phosphodiesterase 2 (Homo sapiens), O95551 | 370,000 tested, 0.34% active;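 active means inhibition above the mean of all tested compounds plus 3 SD, set per campaign, cut at about 25% in these data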
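Assay system: recombinant human TDP2 / Reagent: T5PNP substrate at 5 mM, a TopII-DNA adduct mimic / Measured by: epi absorbance from released p-nitrophenol / Evaluation: % inhibition relative to enzyme-containing and enzyme-free wells / Control set: enzyme-free and DMSO wells / Replicates: each compound tested once, singlicate / Schedule: enzyme reaction with compound for 2 h at 37 °C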
PAFAH2 FP inh: PAFAH2 enzyme inhibitors, primary screen, biochemical, fluorescence polarization, human; Platelet-activating factor acetylhydrolase 2, cytoplasmic (Homo sapiens), Q99487; recombinant PAFAH2, FP-rhodamine activity probe; inhibition, % at 3.39 µM; 340,000 tested, 0.99% active; AID 492956, 2010;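 active means inhibition above the mean over all tested compounds plus 3 SD, cut at about 30% in these data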;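 further: inhibitors block probe labeling of enzyme so polarization drops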
Apaf-1 inh: inhibitors of human Apaf-1 apoptosome, primary screen, biochemical, DEVD-Rh110 fluorescence, uHTS | reconstituted apoptosome caspase-3 activity | inhibition, % at 20 µM | Apoptotic protease-activating factor 1 (Homo sapiens), O14727 | 330,000 tested, 0.71% active; active means inhibition of at least 40% at 20 µM
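System – cell-free apoptosome with Apaf-1, procaspase-3 and caspase-9 · Buffer or medium – pH 7.5 Hepes buffer with CHAPS, BSA, DTT · Also added – cytochrome c with DEVD-Rh110 · Times – 30 min compound preincubation, 50 min activation, room temperature · Technique – Rh110 fluorescence intensity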
PAFAH1B3 FP inh: PAFAH1B3 enzyme inhibitors, primary screen, biochemical, fluorescence polarization, human; Platelet-activating factor acetylhydrolase IB subunit alpha1 (Homo sapiens), Q15102; recombinant PAFAH1B3, FP-rhodamine probe; inhibition, % at 3.39 µM; 340,000 tested, 0.28% active;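 active means inhibition above the screen-wide average of all tested compounds plus 3 SD, cut at about 25% in these data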
Target sequence (Q15102 whole entry, looked up): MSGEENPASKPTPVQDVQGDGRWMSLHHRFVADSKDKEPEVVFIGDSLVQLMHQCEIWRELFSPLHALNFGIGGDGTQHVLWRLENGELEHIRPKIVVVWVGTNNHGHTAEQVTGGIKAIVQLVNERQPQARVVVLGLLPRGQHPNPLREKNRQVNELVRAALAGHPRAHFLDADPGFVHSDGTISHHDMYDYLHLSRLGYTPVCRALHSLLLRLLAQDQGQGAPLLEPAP
PAFAH1B2 inh: PAFAH1B2 enzyme inhibitors, primary screen, biochemical, fluorescence polarization, human | Platelet-activating factor acetylhydrolase IB subunit alpha2 (Homo sapiens), P68402 | recombinant PAFAH1B2, FP-rhodamine activity probe | inhibition, % at 3.39 µM | 340,000 tested, 1.2% active;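 active means inhibition above the mean of all tested compounds plus 3 SD, cut at about 24% in these data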
Target sequence (P68402 whole entry, looked up): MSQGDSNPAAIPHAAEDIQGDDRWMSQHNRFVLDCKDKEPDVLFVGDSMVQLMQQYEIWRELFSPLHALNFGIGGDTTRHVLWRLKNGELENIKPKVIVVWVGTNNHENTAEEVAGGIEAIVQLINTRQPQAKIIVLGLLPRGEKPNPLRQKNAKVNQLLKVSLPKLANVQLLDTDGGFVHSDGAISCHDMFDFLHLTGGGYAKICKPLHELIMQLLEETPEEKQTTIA
PAFAH2 confirm: PAFAH2 enzyme inhibitors, confirmation, biochemical, fluorescence polarization, human. shares compounds with PAFAH2 FP inh. recombinant PAFAH2, FP-rhodamine activity probe. inhibition, % at 3.39 µM. 2,300 tested, 65% active. AID 493030, 2011;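 active means mean inhibition over three repeats above a set limit taken from the earlier primary screen, cut at about 30% in these data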;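 further: inhibitor blocks binding of rhodamine activity probe so polarization falls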
Hits are given with their value; - = inactive; . = not tested or not shown. Most compounds without a hit are left out; they make up all but 2.3% or so of the library.

SMILES	TDP2 absorb	PAFAH2 FP inh	Apaf-1 inh	PAFAH1B3 FP inh	PAFAH1B2 inh	PAFAH2 confirm
O=C(OCc1ccccc1)c1ccc(NCc2cc(O)ccc2O)cc1	-	71.7	.	-	-	56.7
COc1ccc(C(=O)OCC(=O)NC2CCCCCC2)c(OC)c1	-	82	-	-	-	78
NC(=O)Nc1ccc(C(=O)OCC(=O)Nc2ccc(Cl)cn2)cc1	-	82	-	-	-	72
Cc1ccc(C(=O)OCC(=O)Nc2ccc(C(N)=O)cc2)s1	-	-	-	-	-	.
C=CCn1c(C)cc(C(=O)COC(=O)/C=C/c2c(C)nn(C3CCS(=O)(=O)C3)c2Cl)c1C (stereo unspecified)	-	53	-	-	-	43
CC(=O)OCCC(CC(C)C)NC(=O)[C@H](CC(C)C)NC(=O)OCc1ccccc1 (stereo partly specified)	-	.	.	.	.	.
O=C(CCNC(=O)c1ccco1)NCCN1C(=O)S/C(=C\c2ccc(F)cc2)C1=O	-	-	-	-	-	.
O=C(Nc1cccc(Cl)c1)c1cc(N=Nc2ccc([N+](=O)[O-])cc2Cl)ccc1O	-	33	-	-	-	-
Cc1ccc(NC(=O)COC(=O)c2ccccc2F)cc1S(=O)(=O)N1CCCCC1	-	67	-	-	-	59
COc1ccc2c(c1)N[C@@](CCN1C(=O)c3ccccc3C1=O)(c1[nH]c3ccccc3c1CCN1C(=O)c3ccccc3C1=O)C2=O	-	.	.	.	.	.
COC(=O)[C@]12C[C@H](CC(=O)N3CCSCC3)C(=O)N(Cc3ccco3)C1=C[C@H](C(C)C)O[C@@H]2C1CC1	-	.	.	.	.	.
O=C(COC(=O)c1n[nH]c2ccccc12)Nc1ccc(Cl)cc1[N+](=O)[O-]	-	72.6	-	-	-	64.2
CCOc1cc(C(=O)OCC(=O)Nc2ccc(Cl)cn2)ccc1OCC(=O)N1CCOCC1	-	83	-	-	-	71
O=S(=O)(c1cc2ccccc2s1)n1c(CN2CCOCC2)nc2ccccc21	-	.	.	.	.	.
COc1cc(/C=N/n2c(COc3ccccc3)n[nH]c2=S)cc(Br)c1O	-	52	-	-	-	38
C/C(=N/OC(=O)c1ccc(C)cc1)c1cccs1	-	70	-	-	-	52
COc1cc2nc(CCc3ccccc3)oc(=O)c2cc1OC	-	36	-	-	-	-
COc1ccccc1/C=N/OC(=O)c1ccc(C)cc1	-	86.6	-	-	-	75.3
CCOc1ccccc1C(=O)OCC(=O)Nc1cc(S(=O)(=O)N2CCOCC2)ccc1C	-	32	-	-	-	-
Cc1c(Cl)cnc(NC(=O)COC(=O)c2cccs2)c1Cl	-	58	-	-	-	41
Cc1cccc(NC(=O)COC(=O)c2n[nH]c3ccccc23)c1C	-	58.7	-	-	-	46.0
Cn1c(=O)c2c(nc(NC3CCCCC3)n2Cc2ccccc2)n(C)c1=O	-	-	-	-	-	.
CCOc1ccc2ccccc2c1/C=N/NC(=O)c1cc(C)[nH]n1	-	49	-	-	-	-
CN(C)c1ccc(/C=N\NC(=O)c2cccc(S(=O)(=O)N(C)C)c2)cc1	-	.	.	.	.	.
Cn1cccc1C(=O)N1CCN(S(=O)(=O)c2ccc(C(C)(C)C)cc2)CC1	-	.	.	.	.	.
SMILES	TDP2 absorb	PAFAH2 FP inh	Apaf-1 inh	PAFAH1B3 FP inh	PAFAH1B2 inh	PAFAH2 confirm
Cc1ccc(C(=O)O/N=C/c2ccc3c(c2)OCO3)cc1	-	47.6	-	-	-	51.0
CCCCOCCCNC(=O)C[C@H]1C[C@@]2(C(=O)OC)C(=C[C@H](C(C)C)O[C@@H]2C2CC2)N(Cc2cccc3ccccc23)C1=O	-	.	.	.	.	.
Cn1c2ccccc2c2ccc3c(c21)C(=O)C=CC3=O	-	-	.	-	-	.
CC(C)=CC(=O)OCC(=O)Nc1nc(C)c(Cl)cc1Cl	-	-	-	-	-	.
Cc1cc(C(=O)OCC(=O)Nc2cc(S(=O)(=O)N3CCOCC3)ccc2Cl)c(C)o1	-	35	-	-	-	31
Cc1cc(C)nc(SCc2ccc(Cl)cc2)n1	-	-	-	-	-	.
CCCC1CCC2(CC1)CCC2OC(=O)Nc1ccc2c(c1)OCO2 (stereo unspecified)	-	.	.	.	.	.
O=C(Nc1cc(Cl)ccc1O)C1CC(c2ccccc2Cl)=NO1 (stereo unspecified)	-	32.8	-	-	-	-
CCCCCc1cc(=O)oc2c(C(CCN3CCCCC3)c3cc(OC)c(OC)c(OC)c3)c(OC)cc(OC)c12 (stereo unspecified)	-	-	-	-	-	.
Cc1ccccc1/C=C1\SC(=S)N(/N=C/c2cc([N+](=O)[O-])ccc2O)C1=O	-	32	-	-	-	-
CCc1ccc(C2NC(=S)NC3=C2C(=O)CCC3)cc1 (stereo unspecified)	-	-	-	-	-	.
NS(=O)(=O)c1ccc(CNC(=O)C23CC4CC(CC(C4)C2)C3)cc1	-	-	-	-	-	.
N/C(CC1CC1(Cl)Cl)=N\OC(=O)c1ccccc1 (stereo unspecified)	-	83.0	-	-	-	78.1
O=C1C(=Cc2ccco2)CCC1=Cc1ccco1	-	56	.	-	-	-
O=C(NCc1ccco1)C1CCCN(S(=O)(=O)c2cccs2)C1 (stereo unspecified)	-	.	.	.	.	.
COc1cccc(-c2nc3ccc(O)cc3c(=O)o2)c1	-	72	-	-	-	52
Cc1ccc(C(=O)O/N=C2\CCS(=O)(=O)c3sccc32)cc1	-	88	-	-	-	83
COc1ccccc1C/C(N)=N/OC(=O)c1ccco1	-	57.7	-	-	-	61.9
O=C(NCc1cccc(Cl)c1)O[C@H]1CC[C@@]23CCCN2C(=O)CCC[C@H]3C1	-	.	.	.	.	.
Cc1ccc(C(=O)OCC(=O)Nc2cc(S(=O)(=O)N3CCOCC3)ccc2C)cc1	-	68	-	-	-	61
Cc1cc(=O)[nH]c(SCc2cccc3ccccc23)n1	-	35	-	-	-	-
CC1(c2ccc([N+](=O)[O-])cc2)NC(=O)N(CC(=O)Nc2ccc(N3CCCCC3)cc2)C1=O (stereo unspecified)	-	-	-	-	-	.
CC(C)=CC(=O)OCC(=O)Nc1ccc(SC(F)F)cc1	-	78	-	-	-	85
O=C(CN(Cc1cccs1)C(=O)CNS(=O)(=O)c1ccc(F)cc1)NCc1ccco1	-	-	-	-	-	.
NS(=O)(=O)c1ccc(CNS(=O)(=O)c2ccc3c(c2)OCCO3)cc1	-	-	-	-	-	.
COc1cc(C(=O)OCC(=O)NCCC2=CCCCC2)cc(OC)c1OC	-	-	-	-	-	.
O=C(COC(=O)COc1ccc(Br)cc1)NC1CCCCCC1	-	-	-	-	-	.
